Test results published in ChEMBL document CHEMBL1159047, “Synthesis and biological evaluation of antitumour-active betulin derivatives” (Bioorg Med Chem, 2010).
The source made the active and inactive calls. The calls are words filed in the database; no cut-off is given here.

How the values were obtained:
FaDu = assay: Growth inhibition of human FADU cells at 30 uM after 96 hrs by SRB assay; assay type: functional, cell-based
Method in brief: (§1)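 Same SRB set-up: RPMI 1640 with 10% FBS at 37 °C, 5% CO2, and a 96 h exposure starting 24 h after seeding (DMSO or DMF ≤0.5% final). Percent viable cells relative to untreated controls is read at 30 µM, the top concentration of the 0–30 µM dilution series. Cells were fixed with TCA, stained with SRB and read at 570 nm; ≥3 independent experiments.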

A253 = assay: Growth inhibition of human A253 cells at 30 uM after 96 hrs by SRB assay; assay type: functional, cell-based; method in brief: as §1
8505C = assay: Growth inhibition of human 8505C cells at 30 uM after 96 hrs by SRB assay; assay type: functional, cell-based; method in brief: as §1
HT-29 = assay: Growth inhibition of human HT-29 cells at 30 uM after 96 hrs by SRB assay; assay type: functional, cell-based; method in brief: as §1
A549 = assay: Growth inhibition of human A549 cells at 30 uM after 96 hrs by SRB assay; assay type: functional, cell-based; method in brief: as §1
HCT-8 = assay: Growth inhibition of human HCT8 cells at 30 uM after 96 hrs by SRB assay; assay type: functional, cell-based; method in brief: as §1
Homo sapiens = organism: Homo sapiens; assay: Growth inhibition of human Liposarcoma cells at 30 uM after 96 hrs by SRB assay; assay type: functional; method in brief: as §1
HCT-116 [1] = assay: Growth inhibition of human HCT116 cells at 30 uM after 96 hrs by SRB assay; assay type: functional, cell-based; method in brief: as §1
A2780 [2] = assay: Growth inhibition of human A2780 cells at 30 uM after 96 hrs by SRB assay; assay type: functional, cell-based; method in brief: as §1
A-431 [3] = assay: Growth inhibition of human A431 cells at 30 uM after 96 hrs by SRB assay; assay type: functional, cell-based; method in brief: as §1
SW-1736 [4] = assay: Growth inhibition of human SW1736 cells at 30 uM after 96 hrs by SRB assay; assay type: functional, cell-based; method in brief: as §1
DLD-1 = assay: Growth inhibition of human DLD1 cells at 30 uM after 96 hrs by SRB assay; assay type: functional, cell-based; method in brief: as §1
518A2 = assay: Growth inhibition of human 518A2 cells at 30 uM after 96 hrs by SRB assay; assay type: functional, cell-based; method in brief: as §1
SW480 = assay: Growth inhibition of human SW480 cells at 30 uM after 96 hrs by SRB assay; assay type: functional, cell-based; method in brief: as §1
HCT-116 [5] = assay: Cytotoxicity against human HCT116 cells after 96 hrs by SRB assay; assay type: functional, cell-based; conditions: HCT-116, 96 h
Method in brief: (§2)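 Monolayer cells grown in RPMI 1640 with 10% heat-inactivated FBS and penicillin/streptomycin at 37 °C, 5% CO2. Cells were seeded and, after 24 h, exposed to serial dilutions (0–30 µM; DMSO or DMF ≤0.5% final) for 96 h. They were then fixed with 10% TCA at 4 °C, stained with 0.4% SRB and dissolved in 10 mM Tris, with absorbance read at 570 nm. IC50 comes from semi-log dose–response curves of survival versus untreated controls, from ≥3 independent experiments.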

SW-1736 [6] = assay: Cytotoxicity against human SW1736 cells after 96 hrs by SRB assay; assay type: functional, cell-based; conditions: SW-1736, 96 h; method in brief: as §2
A-431 [7] = assay: Cytotoxicity against human A431 cells after 96 hrs by SRB assay; assay type: functional, cell-based; conditions: A-431, 96 h; method in brief: as §2
A2780 [8] = assay: Cytotoxicity against human A2780 cells after 96 hrs by SRB assay; assay type: functional, cell-based; conditions: A2780, 96 h; method in brief: as §2

Compound | growth inhibition (GI) (FaDu) | growth inhibition (GI) (A253) | growth inhibition (GI) (8505C) | growth inhibition (GI) (HT-29) | growth inhibition (GI) (A549) | growth inhibition (GI) (HCT-8) | growth inhibition (GI) (Homo sapiens) | growth inhibition (GI) (HCT-116 [1]) | growth inhibition (GI) (A2780 [2]) | growth inhibition (GI) (A-431 [3]) | growth inhibition (GI) (SW-1736 [4]) | growth inhibition (GI) (DLD-1) | growth inhibition (GI) (518A2) | growth inhibition (GI) (SW480) | IC50 (HCT-116 [5]) | IC50 (SW-1736 [6]) | IC50 (A-431 [7]) | IC50 (A2780 [8])
C=C(C)[C@@H]1CC[C@]2([C@@H]3O[C@@H]3C#N)CC[C@]3(C)[C@H](CC[C@@H]4[C@@]5(C)CC[C@H](OC(C)=O)C(C)(C)[C@@H]5CC[C@]43C)[C@@H]12 | inactive | inactive | inactive | inactive | inactive | inactive | inactive | inactive | inactive | inactive | inactive | inactive | inactive | inactive | – | – | – | –
C=C(C)[C@@H]1CC[C@]2(/C=C/C(=O)OCC)CC[C@]3(C)[C@H](CC[C@@H]4[C@@]5(C)CC[C@H](OC)C(C)(C)[C@@H]5CC[C@]43C)[C@@H]12 | inactive | inactive | inactive | inactive | inactive | inactive | inactive | inactive | inactive | inactive | inactive | inactive | inactive | inactive | – | – | – | –
C=C(C)[C@@H]1CC[C@]2(/C=C/C(=O)OCC)CC[C@]3(C)[C@H](CC[C@@H]4[C@@]5(C)CC[C@H](OC(C)=O)C(C)(C)[C@@H]5CC[C@]43C)[C@@H]12 | inactive | inactive | inactive | inactive | inactive | inactive | inactive | inactive | inactive | inactive | inactive | inactive | inactive | inactive | – | – | – | –
C=C(C)[C@@H]1CC[C@]2(/C=C3\CCOC3=O)CC[C@]3(C)[C@H](CC[C@@H]4[C@@]5(C)CC[C@H](OC(C)=O)C(C)(C)[C@@H]5CC[C@]43C)[C@@H]12 | inactive | inactive | inactive | inactive | inactive | inactive | inactive | – | inactive | – | – | inactive | inactive | inactive | 13.9 µM | 18.8 µM | 19.4 µM | –
C=C(C)[C@@H]1CC[C@]2([C@H](O)CC(=O)OCC)CC[C@]3(C)[C@H](CC[C@@H]4[C@@]5(C)CC[C@H](OC)C(C)(C)[C@@H]5CC[C@]43C)[C@@H]12 | inactive | inactive | inactive | inactive | inactive | inactive | inactive | inactive | inactive | inactive | inactive | inactive | inactive | inactive | – | – | – | –
C=C(C)[C@@H]1CC[C@]2([C@@H]3O[C@@]34CCOC4=O)CC[C@]3(C)[C@H](CC[C@@H]4[C@@]5(C)CC[C@H](OC(C)=O)C(C)(C)[C@@H]5CC[C@]43C)[C@@H]12 | inactive | – | inactive | inactive | inactive | inactive | inactive | inactive | inactive | inactive | inactive | inactive | inactive | inactive | – | – | – | –
C=C(C)[C@@H]1CC[C@]2([C@@H]3O[C@H]3C(=O)OC)CC[C@]3(C)[C@H](CC[C@@H]4[C@@]5(C)CC[C@H](OC(C)=O)C(C)(C)[C@@H]5CC[C@]43C)[C@@H]12 | inactive | inactive | inactive | inactive | inactive | inactive | inactive | – | – | inactive | – | inactive | inactive | inactive | 18.1 µM | 17.6 µM | – | 12.3 µM
